Converted amounts (≈) assume the structure as drawn.
Experiments:
[1] = tested on: Plasmodium falciparum; assay: Antiplasmodial activity against Plasmodium falciparum 3D7 infected human erythrocytes by Giemsa staining; assay type: functional, organism-based
Method in brief: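 Human malaria parasites were kept in culture, and the test samples were made up as DMSO stock solutions before assay.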

[2] = tested on: Aorta; assay: Vasodilation activity in Wistar rat endothelium-intact thoracic aortic ring assessed as inhibition of phenylepinephrine-induced contraction at 30 uM; assay type: functional; set-up: scale not given: the % may be the effect or the level left
[3] = tested on: HeLa; assay: Cytotoxicity against human HeLa cells; assay type: cell-based

Structure (SMILES)	IC50 [1]	Activity [2]	IC50 [3]
C/C=C1\C[N+]2([O-])[C@H]3C[C@@H]1[C@]1(C(=O)OC)[C@@H](OC(C)=O)[C@]4(C[C@@H]12)c1ccccc1N(C)[C@H]34 [ALSTIPHYLLANINE A]	6.85 µg/mL (≈ 16.1 µM)	70%	> 25 µg/mL
C/C=C1/C[N+]2(C)[C@@H]3C[C@@]45c6cc(OC)ccc6N(C)[C@]4(O3)[C@@H]2C[C@@H]1[C@@]5(COC(=O)c1ccc(OC)c(OC)c1)C(=O)OC (some centres not stated) [ALSTIPHYLLANINE B]	0.34 µg/mL	35%	> 25 µg/mL
C/C=C1/C[N+]2(C)[C@@H]3C[C@@]45c6cc(OC)ccc6N(C)[C@]4(O3)[C@@H]2C[C@@H]1[C@@]5(COC(=O)c1cc(OC)c(OC)c(OC)c1)C(=O)OC (some centres not stated) [ALSTIPHYLLANINE C]	6.2 µg/mL	40%	> 25 µg/mL
C/C=C1/CN2[C@@H]3C[C@@]45c6cc(OC)ccc6N(C)[C@]4(O3)[C@@H]2C[C@@H]1[C@@]5(COC(=O)c1cc(OC)c(OC)c(OC)c1)C(=O)OC [ALSTIPHYLLANINE D]	2.75 µg/mL (≈ 4.53 µM)	42%	> 25 µg/mL

— ChEMBL document CHEMBL1152328, “Alstiphyllanines A-D, indole alkaloids from Alstonia macrophylla” (J Nat Prod, 2009)
